Results reported in ChEMBL document CHEMBL5058577, “EUbOPEN Chemogenomics Library 2 (Multiplex)” (2022).

Tested on: U2OS
Assay: Multiplex assay against U2OS
Assay type: toxicity, cell-based
Conditions: human
Procedure, shortened: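 Imaging took place on a CQ1 microscope at 37°C and 5% CO2 once compound had been added to live cells stained at seeding with Hoechst33342, BioTracker Green Microtubule Cytoskeleton Dye, MitoTracker Red and Annexin V Alexa Fluor 680. CellPathfinder machine-learning gating classed cells as Hoechst high-intensity objects or normal cells, classed normal cells as having healthy, pyknosed or fragmented nuclei, and classed pyknosed cells as mitotic or apoptotic. Tubulin, mitochondrial-mass and membrane-permeability phenotypes are per cents of the healthy-nucleus cells.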

[1] = 12 h, 1 µM, compound concentration 1 uM, replicate 1
[2] = 12 h, 1 µM, compound concentration 1 uM, replicate 2
[3] = 12 h, 10 µM, compound concentration 10 uM, replicate 1
[4] = 12 h, 10 µM, compound concentration 10 uM, replicate 2
[5] = 24 h, 1 µM, compound concentration 1 uM, replicate 1
[6] = 24 h, 1 µM, compound concentration 1 uM, replicate 2
[7] = 24 h, 10 µM, compound concentration 10 uM, replicate 1
[8] = 24 h, 10 µM, compound concentration 10 uM, replicate 2
[9] = 48 h, 1 µM, compound concentration 1 uM, replicate 1
[10] = 48 h, 1 µM, compound concentration 1 uM, replicate 2
[11] = 48 h, 10 µM, compound concentration 10 uM, replicate 1
[12] = 48 h, 10 µM, compound concentration 10 uM, replicate 2

## COc1cccc2c1c(NS(=O)(=O)c1ccc(Cl)s1)nn2Cc1cccc(CNC(=O)C(C)(C)O)c1
[1]
  Population Apoptotic (%): 86%
  Population Fragmented Nuclei (%): 23%
  Population Healthy Nuclei (%): 67%
  Population Hoechst High Intensity Objects (%): 3%
  Population Membrane Permeable-Phenotype (%): 4%
  Population Mitochondria Different-Phenotype (%): 1%
  Population Mitotic Cells (%): 13%
  Population Normal (%): 96%
  Population Pyknosed Nuclei (%): 9%
  Population Tubulin-Different-Phenotype (%): 1%
  Total Cell Count: 261
[2]
  Population Apoptotic (%): 81%
  Population Fragmented Nuclei (%): 29%
  Population Healthy Nuclei (%): 64%
  Population Hoechst High Intensity Objects (%): 6%
  Population Membrane Permeable-Phenotype (%): 7%
  Population Mitochondria Different-Phenotype (%): 3%
  Population Mitotic Cells (%): 18%
  Population Normal (%): 93%
  Population Pyknosed Nuclei (%): 5%
  Population Tubulin-Different-Phenotype (%): 6%
  Total Cell Count: 201
[3]
  Population Apoptotic (%): 76%
  Population Fragmented Nuclei (%): 26%
  Population Healthy Nuclei (%): 65%
  Population Hoechst High Intensity Objects (%): 1%
  Population Membrane Permeable-Phenotype (%): 6%
  Population Mitochondria Different-Phenotype (%): 2%
  Population Mitotic Cells (%): 23%
  Population Normal (%): 98%
  Population Pyknosed Nuclei (%): 8%
  Population Tubulin-Different-Phenotype (%): 4%
  Total Cell Count: 264
[4]
  Population Apoptotic (%): 83%
  Population Fragmented Nuclei (%): 25%
  Population Healthy Nuclei (%): 70%
  Population Hoechst High Intensity Objects (%): 5%
  Population Membrane Permeable-Phenotype (%): 8%
  Population Mitochondria Different-Phenotype (%): 3%
  Population Mitotic Cells (%): 16%
  Population Normal (%): 94%
  Population Pyknosed Nuclei (%): 4%
  Population Tubulin-Different-Phenotype (%): 2%
  Total Cell Count: 140
[5]
  Population Apoptotic (%): 96%
  Population Fragmented Nuclei (%): 20%
  Population Healthy Nuclei (%): 70%
  Population Hoechst High Intensity Objects (%): 1%
  Population Membrane Permeable-Phenotype (%): 5%
  Population Mitochondria Different-Phenotype (%): 1%
  Population Mitotic Cells (%): 3%
  Population Normal (%): 98%
  Population Pyknosed Nuclei (%): 8%
  Population Tubulin-Different-Phenotype (%): 3%
  Total Cell Count: 307
[6]
  Population Apoptotic (%): 90%
  Population Fragmented Nuclei (%): 28%
  Population Healthy Nuclei (%): 66%
  Population Hoechst High Intensity Objects (%): 5%
  Population Membrane Permeable-Phenotype (%): 8%
  Population Mitochondria Different-Phenotype (%): 3%
  Population Mitotic Cells (%): 9%
  Population Normal (%): 94%
  Population Pyknosed Nuclei (%): 4%
  Population Tubulin-Different-Phenotype (%): 6%
  Total Cell Count: 242
[7]
  Population Apoptotic (%): 90%
  Population Fragmented Nuclei (%): 25%
  Population Healthy Nuclei (%): 64%
  Population Hoechst High Intensity Objects (%): 1%
  Population Membrane Permeable-Phenotype (%): 5%
  Population Mitochondria Different-Phenotype (%): 3%
  Population Mitotic Cells (%): 10%
  Population Normal (%): 98%
  Population Pyknosed Nuclei (%): 10%
  Population Tubulin-Different-Phenotype (%): 2%
  Total Cell Count: 304
[8]
  Population Apoptotic (%): 88%
  Population Healthy Nuclei (%): 68%
  Population Hoechst High Intensity Objects (%): 5%
  Population Membrane Permeable-Phenotype (%): 8%
  Population Mitochondria Different-Phenotype (%): 4%
  Population Mitotic Cells (%): 11%
  Population Normal (%): 94%
  Population Pyknosed Nuclei (%): 5%
  Total Cell Count: 167
[9]
  Population Apoptotic (%): 95%
  Population Fragmented Nuclei (%): 14%
  Population Healthy Nuclei (%): 76%
  Population Hoechst High Intensity Objects (%): 1%
  Population Membrane Permeable-Phenotype (%): 4%
  Population Mitochondria Different-Phenotype (%): 1%
  Population Mitotic Cells (%): 4%
  Population Normal (%): 98%
  Population Pyknosed Nuclei (%): 9%
  Population Tubulin-Different-Phenotype (%): 2%
  Total Cell Count: 463
[10]
  Population Apoptotic (%): 74%
  Population Fragmented Nuclei (%): 22%
  Population Healthy Nuclei (%): 68%
  Population Hoechst High Intensity Objects (%): 7%
  Population Membrane Permeable-Phenotype (%): 5%
  Population Mitochondria Different-Phenotype (%): 4%
  Population Mitotic Cells (%): 25%
  Population Normal (%): 92%
  Population Tubulin-Different-Phenotype (%): 5%
  Total Cell Count: 314
[11]
  Population Apoptotic (%): 93%
  Population Fragmented Nuclei (%): 20%
  Population Healthy Nuclei (%): 71%
  Population Hoechst High Intensity Objects (%): 2%
  Population Membrane Permeable-Phenotype (%): 5%
  Population Mitochondria Different-Phenotype (%): 2%
  Population Mitotic Cells (%): 6%
  Population Normal (%): 97%
  Population Pyknosed Nuclei (%): 8%
  Population Tubulin-Different-Phenotype (%): 3%
  Total Cell Count: 413
[12]
  Population Apoptotic (%): 100%
  Population Fragmented Nuclei (%): 22%
  Population Hoechst High Intensity Objects (%): 3%
  Population Mitochondria Different-Phenotype (%): 3%
  Population Mitotic Cells (%): 0%
  Population Normal (%): 96%
  Population Pyknosed Nuclei (%): 5%
  Total Cell Count: 235
